# Data reported in ChEMBL document CHEMBL5331128, “Alicyclic Ring Size Variation of 4-Phenyl-2-naphthoic Acid Derivatives as P2Y14 Receptor Antagonists” (J Med Chem, 2023).
# Active and inactive are the calls of the source.
# Experiments:
# P2Y purinoceptor 14 = target: T1, P2Y purinoceptor 14 (Homo sapiens, UniProt Q15391); assay: Displacement of fluorescent tracer 4-(4-(1-(4-(1-(6-(3-carboxylato-4-(3-iminio-3H-xanthen-9-yl)benzamido)hexyl)-4,5-dihydro-1H-pyrrol-3-yl)butyl)piperidin-1-ium-4-yl)phenyl)-7-(4-(trifluoromethyl)phenyl)-2-naphthoate from human P2Y14R stably expressed in CHO cells by flow cytometry; format: cell-based
# T1 sequence (Q15391 whole entry): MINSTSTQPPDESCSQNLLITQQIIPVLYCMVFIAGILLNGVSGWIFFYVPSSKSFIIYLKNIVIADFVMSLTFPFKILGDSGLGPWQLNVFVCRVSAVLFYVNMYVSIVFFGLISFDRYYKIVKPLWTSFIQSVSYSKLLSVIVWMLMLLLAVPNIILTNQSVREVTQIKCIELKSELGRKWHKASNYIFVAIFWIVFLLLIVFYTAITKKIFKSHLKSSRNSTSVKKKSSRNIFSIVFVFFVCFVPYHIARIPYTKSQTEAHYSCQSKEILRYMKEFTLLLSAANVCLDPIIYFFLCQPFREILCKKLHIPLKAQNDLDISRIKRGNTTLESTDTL
# Outline: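 Whole-cell competitive binding: CHO cells expressing hP2Y14R (or HEK-293 cells expressing mP2Y14R) incubated with AlexaFluor488-labelled antagonist tracer at 20 nM.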
# [1] = target: 5-hydroxytryptamine receptor 1B (Homo sapiens, UniProt P28222); assay: Displacement of [3H]-5-CT from human 5-HT1B receptor assessed as inhibition constant by radioligand displacement assay
# [2] = Acute toxicity in Wistar rat assessed as mortality at 0.5 mg/kg, iv and measured upto 24 hrs; format: organism-based; conditions: in vivo
# Outline: (§1)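 Male Wistar rats; single dose at 1, 3 or 10 mg/kg i.p., or 0.5 mg/kg i.v. Animals were watched for mortality and morbidity over the experimental period, in the course of a plasma pharmacokinetic study.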
# [3] = Acute toxicity in Wistar rat assessed as morbidity at 0.5 mg/kg, iv and measured upto 24 hrs; format: organism-based; conditions: in vivo; outline: as §1
# [4] = Half life in Wistar rat at 1 mg/kg, ip and measured upto 24 hrs; format: ADME, organism-based; conditions: in vivo
# [5] = Half life in Wistar rat at 10 mg/kg, ip and measured upto 24 hrs; format: ADME, organism-based; conditions: in vivo
# [6] = Half life in Wistar rat at 0.5 mg/kg, iv and measured upto 24 hrs; format: ADME, organism-based; conditions: in vivo
# [7] = Stability in simulated intestinal fluid assessed as parent compound remaining after 120 mins; format: ADME; conditions: simulated gi fluid, 2 h
# Outline: (§2)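 Incubation in simulated gastric or intestinal fluid; percent parent remaining read at 120 min.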
# [8] = Stability in simulated gastric fluid assessed as parent compound remaining after 120 mins; format: ADME; conditions: simulated gi fluid, 2 h; outline: as §2
# Cytochrome P450 1A2 = target: T2, Cytochrome P450 1A2 (Homo sapiens, UniProt P05177); assay: Inhibition of CYP1A2 (unknown origin); format: ADME
# T2 sequence (P05177 whole entry): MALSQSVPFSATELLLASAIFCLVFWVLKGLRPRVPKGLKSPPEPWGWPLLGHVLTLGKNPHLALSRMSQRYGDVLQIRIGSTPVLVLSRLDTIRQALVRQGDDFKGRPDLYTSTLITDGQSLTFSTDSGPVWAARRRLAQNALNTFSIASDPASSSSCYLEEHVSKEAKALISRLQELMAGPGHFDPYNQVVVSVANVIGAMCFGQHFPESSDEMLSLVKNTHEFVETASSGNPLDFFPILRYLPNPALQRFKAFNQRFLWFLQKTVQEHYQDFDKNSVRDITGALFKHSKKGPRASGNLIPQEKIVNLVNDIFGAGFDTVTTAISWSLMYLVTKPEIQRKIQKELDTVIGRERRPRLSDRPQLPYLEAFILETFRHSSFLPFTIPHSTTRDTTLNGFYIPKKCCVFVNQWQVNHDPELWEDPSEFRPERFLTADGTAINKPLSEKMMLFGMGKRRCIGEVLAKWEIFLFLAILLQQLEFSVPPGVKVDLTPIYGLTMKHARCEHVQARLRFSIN
# Cytochrome P450 2C9 = Cytochrome P450 2C9 (Homo sapiens, UniProt P11712); assay: Inhibition of CYP2C9 (unknown origin); format: ADME
# [9] = Stability in human plasma assessed as parent compound remaining at 1 uM and measured at 120 mins by LC-MS/MS analysis; format: ADME, cell-free; conditions: 2 h
# Outline: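 Plasma from human, rat and mouse; percent parent remaining at 120 min.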
# [10] = Microsomal stability in mouse liver microsomes assessed as half life; format: ADME, Microsome
# [11] = Microsomal stability in rat liver microsomes assessed as half life; format: ADME, Microsome
# [12] = target: Voltage-gated inwardly rectifying potassium channel KCNH2 (Homo sapiens, UniProt Q12809); assay: Inhibition of human ERG stably expressed in human HEK293 cells incubated for 2 hrs by TAMRA based fuorescence polarization assay; format: toxicity, cell-based
# Outline: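 hERG inhibition measured in a fluorescent dye-binding assay.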
# HepG2 = assay: Cytotoxicity in human HepG2 cells assessed as reduction in cell viability; format: toxicity, cell-based
# [13] = Protein binding in rat plasma assessed as bound fraction; format: ADME, cell-free
# Mus musculus [14] = assay: Antiallodynic activity in CCI surgery neuropathic pain Hsd:ICR mouse model assessed as reversal of mechano-allodynia by measuring paw withdrawal threshold at 10 micromol/kg,po and measured upto 6 hrs by von frey test; format: functional, organism-based; conditions: dose 10.0 µmol/kg
# Outline: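 CCI neuropathic pain in adult male CD-1 mice. Single oral gavage dose of 10 μmol/kg on day 7 post-surgery. Vehicle 5% DMSO + 10% (Kolliphor HS 15:DMSO 5:95) in 0.5% methylcellulose, 0.2 mL. Von Frey paw withdrawal threshold on both hindpaws. Mean ± SD; two-way ANOVA with Dunnett's test.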
# Mus musculus [15] = assay: Antiallodynic activity in CCI surgery neuropathic pain Hsd:ICR mouse model assessed as reversal of mechano-allodynia by measuring paw withdrawal threshold at 10 micromol/kg,ip and measured upto 5 days by von frey test; format: functional, organism-based; conditions: dose 10.0 µmol/kg, time <= 5.0 day
# Outline: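 CCI neuropathic pain in adult male Hsd:ICR (CD-1) mice (20–30 g). Single i.p. injection on day 7 after sciatic nerve constriction, at peak pain. Vehicle 10% (Kolliphor HS 15:DMSO 5:95) in saline, 0.2 mL. Paw withdrawal threshold by von Frey filaments on ipsilateral and contralateral hindpaws. Mean ± SD; two-way ANOVA with Dunnett's test versus day 0 and day 7.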
# Mus musculus [16] = assay: Anti-asthmatic activity against OVA/Aspergillus-sensitized protease-mediated C57BL/6J mouse model allergic asthma assessed as reduction in airway eosinophilia in BAL fluid at 10 mg/kg,ip followed by 0.5 hrs OVA challenge and measured after 48 hrs; format: functional, organism-based; conditions: time 48.5 hrs
# [17] = Intraperitoneal bioavailability in Wistar rat at 3 mg/kg and measured upto 24 hrs; conditions: in vivo, ip
# 5-hydroxytryptamine receptor 1B, sequence (P28222 whole entry): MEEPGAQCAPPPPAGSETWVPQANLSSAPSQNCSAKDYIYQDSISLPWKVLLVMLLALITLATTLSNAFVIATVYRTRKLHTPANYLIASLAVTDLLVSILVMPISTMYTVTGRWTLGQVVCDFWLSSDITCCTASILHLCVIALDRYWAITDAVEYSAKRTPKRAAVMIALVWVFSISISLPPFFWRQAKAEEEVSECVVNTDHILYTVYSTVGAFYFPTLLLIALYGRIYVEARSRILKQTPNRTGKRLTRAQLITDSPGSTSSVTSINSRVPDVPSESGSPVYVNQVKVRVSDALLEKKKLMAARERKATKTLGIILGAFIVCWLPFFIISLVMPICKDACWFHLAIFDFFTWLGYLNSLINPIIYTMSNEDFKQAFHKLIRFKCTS
# Voltage-gated inwardly rectifying potassium channel KCNH2, sequence (Q12809 whole entry): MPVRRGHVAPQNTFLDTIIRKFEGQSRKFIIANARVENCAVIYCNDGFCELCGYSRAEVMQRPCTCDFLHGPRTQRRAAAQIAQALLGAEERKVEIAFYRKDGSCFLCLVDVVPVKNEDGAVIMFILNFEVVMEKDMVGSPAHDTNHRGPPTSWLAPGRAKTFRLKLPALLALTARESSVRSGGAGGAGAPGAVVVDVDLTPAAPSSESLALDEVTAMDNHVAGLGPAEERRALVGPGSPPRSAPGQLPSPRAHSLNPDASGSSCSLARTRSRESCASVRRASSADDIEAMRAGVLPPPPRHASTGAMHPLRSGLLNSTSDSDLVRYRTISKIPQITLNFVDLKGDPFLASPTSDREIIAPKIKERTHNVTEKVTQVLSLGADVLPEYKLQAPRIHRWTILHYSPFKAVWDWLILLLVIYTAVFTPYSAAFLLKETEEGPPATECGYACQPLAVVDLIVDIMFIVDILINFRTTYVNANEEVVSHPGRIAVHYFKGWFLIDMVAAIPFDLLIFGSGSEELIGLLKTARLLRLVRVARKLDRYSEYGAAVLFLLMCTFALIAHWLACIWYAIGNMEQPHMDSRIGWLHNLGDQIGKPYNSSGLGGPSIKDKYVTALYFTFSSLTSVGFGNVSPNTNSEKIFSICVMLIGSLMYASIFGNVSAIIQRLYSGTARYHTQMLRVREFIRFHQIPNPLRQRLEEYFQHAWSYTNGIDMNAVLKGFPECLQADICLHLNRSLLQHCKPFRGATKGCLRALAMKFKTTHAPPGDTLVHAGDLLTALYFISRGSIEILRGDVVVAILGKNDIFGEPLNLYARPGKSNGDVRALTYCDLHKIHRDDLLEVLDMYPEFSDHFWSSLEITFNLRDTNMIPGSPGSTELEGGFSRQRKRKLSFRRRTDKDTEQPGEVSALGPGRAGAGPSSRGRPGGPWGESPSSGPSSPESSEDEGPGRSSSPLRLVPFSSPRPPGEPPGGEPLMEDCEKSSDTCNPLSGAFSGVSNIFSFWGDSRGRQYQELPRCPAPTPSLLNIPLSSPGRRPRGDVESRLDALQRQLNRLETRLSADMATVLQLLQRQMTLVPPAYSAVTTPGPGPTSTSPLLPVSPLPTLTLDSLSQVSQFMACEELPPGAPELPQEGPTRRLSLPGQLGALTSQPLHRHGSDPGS
# Cytochrome P450 2C9, sequence (P11712 whole entry): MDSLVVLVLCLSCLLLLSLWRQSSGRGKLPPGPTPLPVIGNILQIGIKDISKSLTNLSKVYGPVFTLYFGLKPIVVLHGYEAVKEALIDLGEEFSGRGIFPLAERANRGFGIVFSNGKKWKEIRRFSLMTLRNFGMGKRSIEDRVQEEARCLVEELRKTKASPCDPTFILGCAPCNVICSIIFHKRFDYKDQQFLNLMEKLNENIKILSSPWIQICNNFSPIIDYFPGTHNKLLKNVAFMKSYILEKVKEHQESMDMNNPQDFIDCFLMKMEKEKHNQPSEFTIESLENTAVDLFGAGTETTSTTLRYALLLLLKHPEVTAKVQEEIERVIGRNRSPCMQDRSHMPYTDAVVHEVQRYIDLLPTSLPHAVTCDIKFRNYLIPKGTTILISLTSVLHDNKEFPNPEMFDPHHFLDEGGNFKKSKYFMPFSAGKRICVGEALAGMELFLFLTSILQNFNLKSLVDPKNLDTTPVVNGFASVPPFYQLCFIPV
structure (smiles),measurement,setting,value
O=C(O)c1cc(-c2ccc([C@]3(O)[C@@H]4CNC[C@H]3C4)cc2)c2ccc(-c3ccc(C(F)(F)F)cc3)cc2c1,IC50,P2Y purinoceptor 14,0.00592 µM
same,Ki,[1],6 µM
same,Activity,[2],Non-Toxic
same,Activity,[3],Non-Toxic
same,t1/2,[4],3.01 h
same,t1/2,[5],4.15 h
same,t1/2,[6],2.36 h
same,Stability,[7],93.3%
same,Stability,[8],69.8%
same,IC50,Cytochrome P450 1A2,> 30 µM
same,IC50,Cytochrome P450 2C9,> 30 µM
same,Stability,[9],91.1%
same,t1/2,[10],5.92 h
same,t1/2,[11],5.7 h
same,IC50,[12],> 30 µM
same,IC50,HepG2,32.6 µM
same,PPB,[13],99.48%
same,Activity,Mus musculus [14],Active
same,Activity,Mus musculus [15],Active
same,Activity,Mus musculus [16],Active
same,bioavailability,[17],114%
